Data set [1] has as its target T1, Discoidin domain-containing receptor 2 (Homo sapiens) (UniProt Q16832).
T1 sequence (whole entry): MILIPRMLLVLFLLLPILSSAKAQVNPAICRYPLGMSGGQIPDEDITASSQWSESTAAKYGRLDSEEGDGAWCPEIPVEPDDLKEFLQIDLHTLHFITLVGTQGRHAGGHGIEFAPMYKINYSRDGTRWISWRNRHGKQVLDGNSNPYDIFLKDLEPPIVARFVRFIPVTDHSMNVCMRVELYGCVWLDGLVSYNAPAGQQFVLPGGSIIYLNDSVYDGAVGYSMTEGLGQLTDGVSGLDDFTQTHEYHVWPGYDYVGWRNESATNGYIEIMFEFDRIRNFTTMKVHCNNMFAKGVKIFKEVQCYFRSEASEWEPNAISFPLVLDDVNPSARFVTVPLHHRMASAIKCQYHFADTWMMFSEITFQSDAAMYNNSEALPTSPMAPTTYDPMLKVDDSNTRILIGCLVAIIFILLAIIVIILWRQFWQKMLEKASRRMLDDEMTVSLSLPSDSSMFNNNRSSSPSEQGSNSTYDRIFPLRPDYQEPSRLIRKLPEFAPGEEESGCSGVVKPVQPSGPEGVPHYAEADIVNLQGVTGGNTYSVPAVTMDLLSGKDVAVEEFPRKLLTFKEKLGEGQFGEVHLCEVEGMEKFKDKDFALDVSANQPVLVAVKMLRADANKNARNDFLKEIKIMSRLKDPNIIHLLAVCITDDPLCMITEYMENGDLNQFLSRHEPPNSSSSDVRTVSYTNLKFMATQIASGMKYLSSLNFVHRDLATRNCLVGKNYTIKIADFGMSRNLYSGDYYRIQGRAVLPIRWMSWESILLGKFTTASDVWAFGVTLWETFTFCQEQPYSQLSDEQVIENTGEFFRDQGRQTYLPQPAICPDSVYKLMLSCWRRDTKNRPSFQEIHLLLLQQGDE
Kind of data set: Inhibition of partial length human wild type DDR2 expressed in mammalian expression system assessed as residual activity at 1 uM relative to control.

Data set [2] is described as follows: Antiproliferative activity against human KU812 cells assessed as cell viability after 72 hrs by CellTiter-Glo or CCK-8 assay. It is filed as functional. Conditions: KU812, 72 h. In general terms: Cellular ATP, detected with luciferase, serves as a proxy for viable cell number.
The target of data set [3] is Ephrin type-B receptor 6 (Homo sapiens) (UniProt O15197). The experiment in a line: Inhibition of partial length human wild type EPHB6 expressed in mammalian expression system assessed as residual activity at 1 uM relative to control.
Sequence of Ephrin type-B receptor 6 (Homo sapiens) (O15197 whole entry, the tested form may be a part): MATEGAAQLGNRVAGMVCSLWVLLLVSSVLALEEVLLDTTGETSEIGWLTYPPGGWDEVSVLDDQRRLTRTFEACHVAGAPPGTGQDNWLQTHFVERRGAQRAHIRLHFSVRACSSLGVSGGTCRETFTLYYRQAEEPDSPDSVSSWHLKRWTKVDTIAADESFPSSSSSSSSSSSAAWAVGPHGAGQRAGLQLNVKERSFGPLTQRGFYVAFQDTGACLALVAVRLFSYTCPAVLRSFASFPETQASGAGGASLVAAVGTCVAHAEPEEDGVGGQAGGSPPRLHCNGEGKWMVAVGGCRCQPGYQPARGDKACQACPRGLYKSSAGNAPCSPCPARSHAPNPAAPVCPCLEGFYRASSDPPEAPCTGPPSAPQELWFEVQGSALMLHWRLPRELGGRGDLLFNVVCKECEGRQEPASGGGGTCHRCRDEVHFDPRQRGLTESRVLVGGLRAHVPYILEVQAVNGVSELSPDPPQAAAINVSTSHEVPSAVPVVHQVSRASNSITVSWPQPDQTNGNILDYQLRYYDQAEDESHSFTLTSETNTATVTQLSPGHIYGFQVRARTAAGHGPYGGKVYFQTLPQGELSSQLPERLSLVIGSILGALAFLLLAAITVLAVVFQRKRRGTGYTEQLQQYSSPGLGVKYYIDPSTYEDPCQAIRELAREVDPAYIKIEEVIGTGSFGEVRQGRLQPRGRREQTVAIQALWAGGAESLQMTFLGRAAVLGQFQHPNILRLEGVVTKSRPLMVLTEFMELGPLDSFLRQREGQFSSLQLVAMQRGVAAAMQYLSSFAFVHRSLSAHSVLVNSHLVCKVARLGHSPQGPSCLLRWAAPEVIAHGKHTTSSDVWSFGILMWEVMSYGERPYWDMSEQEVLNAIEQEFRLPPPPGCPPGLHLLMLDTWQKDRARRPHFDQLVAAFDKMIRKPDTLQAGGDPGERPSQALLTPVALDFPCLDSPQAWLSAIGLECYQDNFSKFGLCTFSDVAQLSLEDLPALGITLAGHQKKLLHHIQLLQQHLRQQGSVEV
The target in data set [4] is T2, Bcr/Abl fusion protein (Homo sapiens) (UniProt P00519+P11274). Kind of data set: Inhibition of BCR/ABL in human KU812 cells assessed as downregulation of ERK phosphorylation at Thr202/Tyr204 site after 1 hr by immunoblotting method. It is filed as cell-based. An outline of the steps: (§1)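 KU812, K562 and MEG-01 cells were exposed to compound at the indicated concentrations for 1 h. Whole-cell lysates were then analysed by Western blot for phosphorylated signaling proteins.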
T2 sequence (P00519 whole entry, looked up, the tested form may be a part): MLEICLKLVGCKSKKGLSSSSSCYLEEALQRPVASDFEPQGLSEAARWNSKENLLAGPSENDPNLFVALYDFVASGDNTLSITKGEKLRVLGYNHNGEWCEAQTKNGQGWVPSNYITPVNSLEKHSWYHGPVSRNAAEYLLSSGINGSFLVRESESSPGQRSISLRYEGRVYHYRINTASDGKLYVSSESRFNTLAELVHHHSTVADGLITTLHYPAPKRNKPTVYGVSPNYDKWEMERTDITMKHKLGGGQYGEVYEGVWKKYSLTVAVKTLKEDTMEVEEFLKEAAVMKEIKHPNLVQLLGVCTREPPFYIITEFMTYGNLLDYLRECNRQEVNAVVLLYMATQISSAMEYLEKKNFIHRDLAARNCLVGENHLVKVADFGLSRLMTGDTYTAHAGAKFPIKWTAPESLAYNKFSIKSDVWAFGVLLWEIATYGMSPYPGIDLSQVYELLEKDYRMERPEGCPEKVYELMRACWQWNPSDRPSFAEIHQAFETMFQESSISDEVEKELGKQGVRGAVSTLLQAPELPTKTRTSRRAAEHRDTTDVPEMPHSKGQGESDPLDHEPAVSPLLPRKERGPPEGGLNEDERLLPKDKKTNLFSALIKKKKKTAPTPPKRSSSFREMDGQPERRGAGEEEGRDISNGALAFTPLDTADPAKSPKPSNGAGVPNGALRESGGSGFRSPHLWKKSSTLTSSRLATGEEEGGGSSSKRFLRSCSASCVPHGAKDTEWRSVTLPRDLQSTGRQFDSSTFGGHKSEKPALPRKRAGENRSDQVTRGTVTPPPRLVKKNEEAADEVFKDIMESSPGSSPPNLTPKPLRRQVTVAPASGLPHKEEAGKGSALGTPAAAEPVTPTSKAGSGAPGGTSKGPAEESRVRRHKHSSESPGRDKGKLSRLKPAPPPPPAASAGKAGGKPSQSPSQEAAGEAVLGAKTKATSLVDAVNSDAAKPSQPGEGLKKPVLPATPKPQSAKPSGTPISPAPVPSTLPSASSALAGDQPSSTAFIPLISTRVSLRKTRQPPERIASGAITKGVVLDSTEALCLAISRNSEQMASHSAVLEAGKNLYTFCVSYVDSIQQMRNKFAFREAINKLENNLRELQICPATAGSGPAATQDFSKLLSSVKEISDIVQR
T2 sequence (P11274 whole entry, looked up, the tested form may be a part): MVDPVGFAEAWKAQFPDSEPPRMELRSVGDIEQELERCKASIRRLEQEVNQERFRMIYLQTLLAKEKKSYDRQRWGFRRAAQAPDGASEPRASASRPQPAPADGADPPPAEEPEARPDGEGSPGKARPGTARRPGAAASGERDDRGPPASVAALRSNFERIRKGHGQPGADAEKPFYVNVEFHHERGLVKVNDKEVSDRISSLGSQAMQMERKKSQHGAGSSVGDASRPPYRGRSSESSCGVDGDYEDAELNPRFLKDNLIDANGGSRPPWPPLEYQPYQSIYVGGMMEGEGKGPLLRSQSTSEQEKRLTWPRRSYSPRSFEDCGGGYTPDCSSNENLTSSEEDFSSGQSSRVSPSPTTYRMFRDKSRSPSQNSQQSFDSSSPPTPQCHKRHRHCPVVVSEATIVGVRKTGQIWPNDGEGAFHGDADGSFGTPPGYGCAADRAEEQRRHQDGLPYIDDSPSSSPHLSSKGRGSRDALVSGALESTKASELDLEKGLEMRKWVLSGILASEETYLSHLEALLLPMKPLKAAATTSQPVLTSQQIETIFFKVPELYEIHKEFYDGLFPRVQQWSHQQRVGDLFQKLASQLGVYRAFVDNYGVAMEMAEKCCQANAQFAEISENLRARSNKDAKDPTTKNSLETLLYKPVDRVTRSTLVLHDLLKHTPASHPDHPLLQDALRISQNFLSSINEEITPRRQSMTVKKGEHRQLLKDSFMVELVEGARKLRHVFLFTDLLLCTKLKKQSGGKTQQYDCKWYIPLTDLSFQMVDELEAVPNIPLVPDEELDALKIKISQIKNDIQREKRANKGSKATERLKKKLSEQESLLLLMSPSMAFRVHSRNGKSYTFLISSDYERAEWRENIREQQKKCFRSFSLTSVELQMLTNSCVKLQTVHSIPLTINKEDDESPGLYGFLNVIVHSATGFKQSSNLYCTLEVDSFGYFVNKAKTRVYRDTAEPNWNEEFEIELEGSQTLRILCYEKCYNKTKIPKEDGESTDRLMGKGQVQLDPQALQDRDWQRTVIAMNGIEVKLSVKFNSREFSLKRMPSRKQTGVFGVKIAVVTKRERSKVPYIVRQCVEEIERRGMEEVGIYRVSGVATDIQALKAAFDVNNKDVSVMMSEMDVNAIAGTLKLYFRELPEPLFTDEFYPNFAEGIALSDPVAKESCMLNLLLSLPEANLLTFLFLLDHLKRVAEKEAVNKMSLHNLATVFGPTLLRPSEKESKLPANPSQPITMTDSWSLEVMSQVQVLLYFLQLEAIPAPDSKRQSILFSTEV
For orientation: A western blot detects proteins with antibodies after separation by electrophoresis.

The target of data set [5] is Mitogen-activated protein kinase 14 (Homo sapiens, UniProt Q16539). The experiment in a line: Inhibition of P38-alpha phosphorylation in human K562 cells at 0.01 to 3 uM after 1 hr by immunoblotting method. It is filed as cell-based. The method in brief:
as §1

The next data set relates to Mus musculus. Kind of data set: Toxicity in nu/nu mouse xenografted with K562 cells assessed as mortality at 25 and 50 mg/kg/day, qd administered through oral gavage for 16 days measured every day during compound dosing. The data set is classed as organism-based. The settings on record: in vivo, 384 h. An outline of the steps: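 Female nu/nu mice carrying established K562 xenografts received oral treatment once daily at 25.0 or 50.0 mg/kg/d, or vehicle, starting when tumours reached 200 to 400 mm3. There were 5 animals per group and dosing lasted 16 days. Body weight was expressed relative to initial weight (set as 100%), and mortality was recorded. Data are given as mean ± SEM.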

A short description of data set [6]: Antiproliferative activity against human MEG01 cells assessed as cell viability after 72 hrs by CellTiter-Glo or CCK-8 assay. It is filed as functional. Conditions: MEG-01, 72 h.
The test system of data set [7] is K562. Kind of data set: Antiproliferative activity against human K562 cells assessed as cell viability after 72 hrs by CellTiter-Glo or CCK-8 assay. The data set is classed as functional. Conditions: K562, 72 h.
For data set [8], the target named is Mast/stem cell growth factor receptor Kit (Homo sapiens, UniProt P10721). Kind of data set: Inhibition of His-tagged recombinant human c-Kit […] expressed in mammalian expression system.
Data set [9] has as its system K562. Kind of data set: Antiproliferative activity against human K562 cells xenografted in nu/nu mouse at 25 and 50 mg/kg/day, qd administered through oral gavage measured after 16 days by hematoxylin/eosin staining-based assay. The data set is classed as functional, organism-based. The method in brief: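 Female nu/nu mice bore established K562 xenografts and received daily oral dosing at 25.0 or 50.0 mg/kg/d, or vehicle, starting when tumors reached 200 to 400 mm3, for 16 days. Groups had 5 animals; data are mean ± SEM. Tumor size and body weight were normalized to initial values, and final tumor weight was recorded. Tumor tissue was stained with HE, Ki-67 and TUNEL.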
In general terms: Xenograft models place foreign cells or tissue in a host animal.

Data set [10] has as its system BaF3. Conditions: Homo sapiens.
For data set [11], the target named is T2, Bcr/Abl fusion protein (Homo sapiens). The experiment in a line: Inhibition of BCR/ABL autophosphorylation at Y245 site in human K562 cells at 300 nM after 1 hr by immunoblotting method. The data set is classed as cell-based. An outline of the steps: as §1
A short description of data set [12]: Tmax in Sprague-Dawley rat at 1 mg/kg, iv. It is filed as ADME, organism-based. The settings on record: in vivo.
The subject of the next data set is KU812 cell line. The experiment in a line: Induction of apoptosis in human KU812 cells assessed as increase in cleaved caspase3 level at 100 nM after 24 hrs by immunoblotting method. It is filed as functional, cell-based.
Data set [13] relates to Bcr/Abl fusion protein (Homo sapiens), P00519+P11274 [F317L]. The settings on record: BaF3.
The test system of data set [14] is Bcr/Abl fusion protein (Homo sapiens), P00519+P11274 [Q252H]. The settings on record: BaF3.
For data set [15], the system named is BaF3. Conditions: Homo sapiens. This is another data set of the same source.
Data set [16] deals with Epithelial discoidin domain-containing receptor 1 (Homo sapiens, UniProt Q08345). The settings on record: BaF3.
Sequence of Epithelial discoidin domain-containing receptor 1 (Q08345 whole entry, the tested form may be a part): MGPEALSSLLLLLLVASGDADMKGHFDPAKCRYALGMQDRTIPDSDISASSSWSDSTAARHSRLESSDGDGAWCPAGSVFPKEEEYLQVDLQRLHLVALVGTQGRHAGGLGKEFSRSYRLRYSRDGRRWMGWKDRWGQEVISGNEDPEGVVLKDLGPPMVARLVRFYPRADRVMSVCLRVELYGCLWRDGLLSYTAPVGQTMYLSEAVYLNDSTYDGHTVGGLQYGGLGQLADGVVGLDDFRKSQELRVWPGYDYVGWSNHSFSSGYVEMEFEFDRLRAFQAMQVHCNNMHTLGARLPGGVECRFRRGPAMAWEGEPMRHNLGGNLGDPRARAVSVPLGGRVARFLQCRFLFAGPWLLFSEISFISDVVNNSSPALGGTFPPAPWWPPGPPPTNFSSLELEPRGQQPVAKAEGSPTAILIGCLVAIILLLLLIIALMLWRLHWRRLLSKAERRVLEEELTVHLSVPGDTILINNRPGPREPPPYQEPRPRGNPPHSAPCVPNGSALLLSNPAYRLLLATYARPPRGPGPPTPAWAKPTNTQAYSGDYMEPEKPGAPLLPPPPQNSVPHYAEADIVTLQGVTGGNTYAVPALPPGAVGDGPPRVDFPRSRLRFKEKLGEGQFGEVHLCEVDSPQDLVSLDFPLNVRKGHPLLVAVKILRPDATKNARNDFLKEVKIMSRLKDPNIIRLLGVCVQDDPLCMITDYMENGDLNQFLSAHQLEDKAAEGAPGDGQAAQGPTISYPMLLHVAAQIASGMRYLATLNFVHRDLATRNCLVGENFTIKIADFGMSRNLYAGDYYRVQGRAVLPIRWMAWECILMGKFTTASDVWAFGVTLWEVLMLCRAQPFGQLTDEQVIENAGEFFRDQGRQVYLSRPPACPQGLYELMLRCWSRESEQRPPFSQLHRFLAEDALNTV
Data set [17] concerns the target T2, Bcr/Abl fusion protein (Homo sapiens). The experiment in a line: Inhibition of BCR/ABL in human KU812 cells assessed as downregulation of CrkL phosphorylation at […] site after 1 hr by immunoblotting method. The data set is classed as cell-based. The method in brief: as §1
A short description of data set [18]: Mean residence time (0 to infinity) in Sprague-Dawley rat at 10 mg/kg, po. The data set is classed as ADME, organism-based. The settings on record: in vivo.
For data set [19], the target named is T2, Bcr/Abl fusion protein (Homo sapiens). The settings on record: BaF3.
The nature of data set [20]: Apparent clearance in Sprague-Dawley rat at 1 mg/kg, iv. Conditions: in vivo, read-out: CL(app) (converted). It is filed as ADME, organism-based.
For data set [21], the target named is T2, Bcr/Abl fusion protein (Homo sapiens). The experiment in a line: Inhibition of BCR/ABL in human MEG01 cells assessed as downregulation of CrkL phosphorylation at […] site after 1 hr by immunoblotting method. The settings on record: MEG-01. The data set is classed as cell-based. The method in brief: as §1
Data set [22] has the same target. The experiment in a line: Inhibition of BCR/ABL in human K562 cells assessed as downregulation of Stat5 phosphorylation at […] site after 1 hr by immunoblotting method. The data set is classed as cell-based. The method in brief: as §1

Active and inactive are the calls of the source. The calls are words filed in the database; no cut-off is given here. Bounds are passed on as bounds.

As usually defined, the GI50 is the concentration at which growth is held to half of that of the control. The IC50 is the concentration at which inhibition is half-maximal. The Tmax is the time at which the peak concentration occurs. The term MRT inf denotes the average time that molecules of a dose stay in the body.

Sequence of Mitogen-activated protein kinase 14 (Q16539 whole entry): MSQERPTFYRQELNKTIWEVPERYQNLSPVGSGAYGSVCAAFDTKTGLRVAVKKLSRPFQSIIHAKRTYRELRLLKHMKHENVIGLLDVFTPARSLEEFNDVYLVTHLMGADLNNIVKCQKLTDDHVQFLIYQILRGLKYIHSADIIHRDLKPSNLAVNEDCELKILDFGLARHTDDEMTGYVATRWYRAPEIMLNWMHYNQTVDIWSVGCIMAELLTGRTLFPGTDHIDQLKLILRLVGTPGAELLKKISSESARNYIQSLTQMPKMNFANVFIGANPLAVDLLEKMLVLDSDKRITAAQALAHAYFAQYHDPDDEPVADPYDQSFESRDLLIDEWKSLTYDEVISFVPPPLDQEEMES

Consider `CNc1nc(Nc2ccc(C)c(N)c2)ncc1C(=O)Nc1cc(NC(=O)c2cccc(C(F)(F)F)c2)ccc1C`, for which the Activity in data set [1] was 0%; in [3] it was 0.95%; with Mus musculus it was “Non-toxic”. The GI50 in data set [2] came to 0.025 µM; in data set [6], 0.016 µM; with K562 [7], 0.014 µM; with BaF3 [10], 0.313 µM; in data set [13], 0.045 µM; in data set [14], 0.14 µM. The GI50 in the data set on BaF3 [15] is 9.25 µM; in data set [16], 3.3 µM; in data set [19] it was 0.44 µM. For the same molecule, the inhibition result in [4], in data set [17], in data set [21] and in data set [22] was “Dose-dependent effect” in each case. For the same molecule, the inhibition entry in data set [5] and in data set [11] was “Active” in each case. Further, the IC50 in [8] was above 10 µM. The result in the data set on K562 [9] and in the data set on KU812 cell line was Active. For the same molecule, the Tmax in data set [12] was 1.2 min. This molecule also yielded an MRT inf in data set [18] of 5.51 h. Also, the clearance in data set [20] is 1.54 L/h/kg.

(Values after ChEMBL document CHEMBL3779840, “Discovery of 2-((3-Amino-4-methylphenyl)amino)-N-(2-methyl-5-(3-(trifluoromethyl)benzamido)phenyl)-4-(methylamino)pyrimidine-5-carboxamide (CHMFL-ABL-053) as a Potent, Selective, and Orally Available BCR-ABL/SRC/p38 Kinase Inhibitor for Chronic Myeloid Leukemia” (J Med Chem, 2016).)
